For test [1], the target named is Mu-type opioid receptor (Cavia porcellus, UniProt P97266). As to the kind of experiment: Binding affinity was determined in a crude membrane preparation from guinea pig brain by displacement of [3H]DAMGO from Opioid receptor mu 1. The test is classed as cell membranes. Summed up:
(§1)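 Guinea pig brain (less cerebellum) homogenized in 0.05 M Tris pH 7.4, pelleted at 25000g (4 °C, 20 min), stored in 0.32 M sucrose at –70 °C. Diluted 1:60, giving 0.8–1.5 mg protein/mL. Radioligands at 1.0 nM ([3H]DAMGO μ, [3H]DPDPE δ, [3H]U69,593 κ). Test ligand in duplicate at nine concentrations, 1.0–1000 nM. Nonspecific binding with 10 μM naloxone. Incubated 60 min at 25 °C, then filtered and counted. Ki from IC50 via Cheng–Prusoff using KD measured in this homogenate.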

The target of test [2] is Opioid receptors; mu & delta (UniProt P41143+P35372). As to the kind of experiment: Selectivity ratio measured in terms of delta opioid receptor to the mu opioid receptor. The test is classed as protein assay. As to conditions: Cavia porcellus.
Chain of Opioid receptors; mu & delta (P35372 whole entry, looked up): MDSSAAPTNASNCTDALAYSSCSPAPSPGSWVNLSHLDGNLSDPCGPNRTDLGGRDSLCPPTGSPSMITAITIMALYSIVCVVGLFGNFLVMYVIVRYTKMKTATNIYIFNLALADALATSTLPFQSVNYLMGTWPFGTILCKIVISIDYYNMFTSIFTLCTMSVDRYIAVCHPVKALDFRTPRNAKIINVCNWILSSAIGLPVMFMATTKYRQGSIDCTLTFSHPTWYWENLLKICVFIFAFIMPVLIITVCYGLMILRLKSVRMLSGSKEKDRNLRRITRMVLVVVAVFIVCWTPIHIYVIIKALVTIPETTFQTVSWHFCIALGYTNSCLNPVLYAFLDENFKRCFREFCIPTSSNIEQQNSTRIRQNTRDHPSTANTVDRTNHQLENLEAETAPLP
Chain of Opioid receptors; mu & delta (P41143 whole entry, looked up): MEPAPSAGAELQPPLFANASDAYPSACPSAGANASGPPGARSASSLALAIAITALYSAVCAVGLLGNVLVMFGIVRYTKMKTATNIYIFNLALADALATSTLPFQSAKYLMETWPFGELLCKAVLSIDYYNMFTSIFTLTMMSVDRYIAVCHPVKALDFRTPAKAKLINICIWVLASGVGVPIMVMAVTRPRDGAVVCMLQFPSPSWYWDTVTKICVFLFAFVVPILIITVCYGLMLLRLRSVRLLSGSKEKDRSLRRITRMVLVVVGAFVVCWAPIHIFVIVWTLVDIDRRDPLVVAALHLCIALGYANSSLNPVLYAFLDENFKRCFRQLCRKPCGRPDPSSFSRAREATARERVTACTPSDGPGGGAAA
The target in test [3] is Kappa-type opioid receptor (Cavia porcellus, UniProt P41144). Description: Binding affinity was determined in a crude membrane preparation from guinea pig brain by displacement of [3H]U-69593 from Opioid receptor kappa 1. The test is classed as cell membranes. Summed up: as §1
Chain of Kappa-type opioid receptor (P41144 whole entry): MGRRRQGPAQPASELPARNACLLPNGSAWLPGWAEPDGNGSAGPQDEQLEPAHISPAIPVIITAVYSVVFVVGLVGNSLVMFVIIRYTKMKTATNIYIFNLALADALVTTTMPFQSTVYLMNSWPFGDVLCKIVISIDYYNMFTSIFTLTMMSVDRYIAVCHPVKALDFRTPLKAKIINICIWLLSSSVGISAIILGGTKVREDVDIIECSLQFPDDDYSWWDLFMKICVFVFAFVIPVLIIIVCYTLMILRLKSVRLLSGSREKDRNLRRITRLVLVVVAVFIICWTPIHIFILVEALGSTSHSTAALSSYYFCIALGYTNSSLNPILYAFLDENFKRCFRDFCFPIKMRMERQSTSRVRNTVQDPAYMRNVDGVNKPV

Chain of Mu-type opioid receptor (P97266 whole entry): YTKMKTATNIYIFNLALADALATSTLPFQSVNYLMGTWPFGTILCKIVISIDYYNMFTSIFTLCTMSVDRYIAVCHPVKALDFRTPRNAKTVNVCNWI

As for `O=C1/C(=C\c2ccccc2)C[C@@]2(O)[C@H]3Cc4ccc(O)c5c4[C@@]2(CCN3CC2CC2)[C@H]1O5`, the inhibitory constant (Ki) came out at 33 nM in test [1] and 34 nM in test [3]. The Selectivity ratio in test [2] is 8.6.

As for `O=C1/C(=C/c2c3ccccc3cc3ccccc23)C[C@@]2(O)[C@H]3Cc4ccc(O)c5c4C2(CCN3CC2CC2)[C@H]1O5`, the Ki came to 110 nM in test [1] and 170 nM in test [3]. Also, the Selectivity ratio in test [2] worked out at 6.4.

Take `O=C1/C(=C/c2ccc3ccccc3c2)C[C@@]2(O)[C@H]3Cc4ccc(O)c5c4C2(CCN3CC2CC2)[C@H]1O5`: the inhibitory constant (Ki) in test [1] amounted to 23 nM; in test [3], 74 nM. Also, the Selectivity ratio in test [2] turned out to be 0.6.

`O=C1/C(=C\c2ccc(-c3ccccc3)cc2)C[C@@]2(O)[C@H]3Cc4ccc(O)c5c4C2(CCN3CC2CC2)[C@H]1O5`: the inhibitory constant (Ki) in test [1] came out at 210 nM; in test [3] it was 400 nM. Also, the Selectivity ratio in test [2] was 4.2.

`O=C1/C(=C/c2ccc(-c3ccccc3)cc2)C[C@@]2(O)[C@H]3Cc4ccc(O)c5c4C2(CCN3CC2CC2)[C@H]1O5`: the Ki in test [1] worked out at 50 nM; in test [3], 190 nM. For the same molecule, in test [2], the Selectivity ratio stood at 0.6.

On to `O=C1/C(=C/c2cccc3ccccc23)C[C@@]2(O)[C@H]3Cc4ccc(O)c5c4C2(CCN3CC2CC2)[C@H]1O5`, for which the inhibitory constant (Ki) was 36 nM in test [1] and 120 nM in test [3]. For the same molecule, the Selectivity ratio in test [2] came to 7.5.

As to `CC(C)CN1CCC23c4c5ccc(O)c4O[C@H]2C(=O)/C(=C\c2ccc4ccccc4c2)C[C@@]3(O)[C@H]1C5`, the Selectivity ratio in test [2] came out at 3.

On to `O=C1/C(=C/c2ccccc2)C[C@@]2(O)[C@H]3Cc4ccc(O)c5c4[C@@]2(CCN3CC2CC2)[C@H]1O5` [BNTX], for which the Ki in test [1] is 26 nM; in test [3] it was 48 nM. Moreover, the Selectivity ratio in test [2] is 4.

Regarding `O=C1/C(=C\c2cccc3ccccc23)C[C@@]2(O)[C@H]3Cc4ccc(O)c5c4C2(CCN3CC2CC2)[C@H]1O5`, the Ki in test [1] came out at 11 nM; in test [3] it was 37 nM. Besides, the Selectivity ratio in test [2] amounted to 15.

As to `O=C1/C(=C\c2c3ccccc3cc3ccccc23)C[C@@]2(O)[C@H]3Cc4ccc(O)c5c4C2(CCN3CC2CC2)[C@H]1O5`, the Ki in test [1] was 34 nM; in test [3] it was 100 nM. In addition, the Selectivity ratio in test [2] is 14.

(Values after ChEMBL document CHEMBL1130338, “(E)- and (Z)-7-arylidenenaltrexones: synthesis and opioid receptor radioligand displacement assays” (J Med Chem, 1997).)
